Data taken from ChEMBL document CHEMBL1144984, “Synthesis and antibacterial activity of pyrroloaryl-substituted oxazolidinones” (2003).
≈ marks a conversion by molar mass, not a printed value.

Tests used:
Type in all cases: functional
[1] = tested on: Staphylococcus aureus; assay: Minimum inhibitory concentration against Staphylococcus aureus OC 4172 in precense of 50% mouse serum
In short: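 Broth microdilution MIC against S. aureus OC 4172 (Smith, methicillin-susceptible) with 50% mouse serum in the medium, to gauge protein binding or serum inactivation. Run by NCCLS methods with linezolid as standard. MIC is the lowest concentration inhibiting visible growth.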

[2] = tested on: Enterococcus faecalis; assay: Minimum inhibitory concentration against Enterococcus faecalis ATTCC 29212
In short: (§1)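 Broth microdilution MIC run by National Committee for Clinical Laboratory Standards methods, with linezolid as standard. MIC is the lowest compound concentration inhibiting visible growth.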

[3] = tested on: Staphylococcus aureus; assay: Minimum inhibitory concentration against methicillin resistant Staphylococcus aureus OC 2878
In short: (§2)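 Broth microdilution per NCCLS methods; MIC read as the lowest compound concentration inhibiting visible growth. Linezolid run as standard. Strains from a four-strain Gram-positive screening panel: S. aureus OC 2878 is methicillin-resistant, E. faecium OC 3312 is vancomycin-resistant.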

[4] = tested on: Enterococcus faecium; assay: Minimum inhibitory concentration against vancomycin resistant Enterococcus faecium OC 3312; in short: as §2
[5] = tested on: Staphylococcus aureus; assay: Minimum inhibitory concentration against Staphylococcus aureus broth; in short: as §1
[6] = tested on: Mus musculus; assay: Effective dose of compound after oral administration in mice with Staphylococcus aureus OC4172 (Smith) was determined
In short: (§3)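 Murine model of lethal systemic infection, with compound given orally. ED50 is the dose protecting 50% of mice from death, expressed in mg/kg/day.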

[7] = tested on: Mus musculus; assay: Effective dose of compound after oral administration in murine model infected with Staphylococcus aureus OC4172 (Smith) was determined; in short: as §3

Compound	MIC [1] [µg/mL]	MIC [2] [µg/mL]	MIC [3] [µg/mL]	MIC [4] [µg/mL]	MIC [5] [µg/mL]	ED50 [6] [mg/kg/day]	ED50 [7] [mg/kg/day]
CC(=O)NC[C@H]1CN(c2ccc(-n3cc4cccnc4c3)c(F)c2)C(=O)O1	2 (≈ 5.43 µM)	1 (≈ 2.71 µM)	0.5 (≈ 1.36 µM)	1 (≈ 2.71 µM)	1 (≈ 2.71 µM)		
CC(=O)NC[C@H]1CN(c2ccc(N3Cc4ccccc4C3)c(F)c2)C(=O)O1	16 (≈ 43.3 µM)	4 (≈ 10.8 µM)	1 (≈ 2.71 µM)	4 (≈ 10.8 µM)	4 (≈ 10.8 µM)	> 80	
CCN(Cc1ccccn1)c1ccc(N2C[C@H](CNC(C)=O)OC2=O)cc1F	> 128	> 128		> 128	> 128		
CC(=O)NC[C@H]1CN(c2ccc(-n3cc4cncnc4c3)c(F)c2)C(=O)O1	2 (≈ 5.41 µM)	1 (≈ 2.71 µM)	1 (≈ 2.71 µM)	0.5 (≈ 1.35 µM)	1 (≈ 2.71 µM)		
CC(=O)NC[C@H]1CN(c2ccc(-n3cc4ccncc4c3)c(F)c2)C(=O)O1	1 (≈ 2.71 µM)	1 (≈ 2.71 µM)	0.5 (≈ 1.36 µM)	0.5 (≈ 1.36 µM)	0.5 (≈ 1.36 µM)		
CC(=O)NC[C@H]1CN(c2ccc(N3C(=O)c4ccncc4C3=O)c(F)c2)C(=O)O1	> 128	> 128		> 128	> 128		
CC(=O)NC[C@H]1CN(c2ccc(N3C(=O)c4cccnc4C3=O)c(F)c2)C(=O)O1	> 128	> 128		> 128	> 128		
CC(=O)NC[C@H]1CN(c2ccc(N3Cc4ncccc4C3=O)c(F)c2)C(=O)O1	8 (≈ 20.8 µM)	16 (≈ 41.6 µM)	4 (≈ 10.4 µM)	8 (≈ 20.8 µM)	16 (≈ 41.6 µM)		
CC(=O)NC[C@H]1CN(c2ccc(N3Cc4ccncc4C3)c(F)c2)C(=O)O1	1 (≈ 2.7 µM)	1 (≈ 2.7 µM)	0.5 (≈ 1.35 µM)	1 (≈ 2.7 µM)	1 (≈ 2.7 µM)		
CC(=O)NC[C@H]1CN(c2ccc(N3C(=O)c4ccccc4C3=O)c(F)c2)C(=O)O1	128 (≈ 322 µM)	64 (≈ 161 µM)	16 (≈ 40.3 µM)	32 (≈ 80.5 µM)	32 (≈ 80.5 µM)		
CCN(Cc1cccnc1)c1ccc(N2C[C@H](CNC(C)=O)OC2=O)cc1F	32 (≈ 82.8 µM)	16 (≈ 41.4 µM)	8 (≈ 20.7 µM)	16 (≈ 41.4 µM)	16 (≈ 41.4 µM)		
CC(=O)NC[C@H]1CN(c2ccc(N3Cc4cccnc4C3=O)c(F)c2)C(=O)O1	8 (≈ 20.8 µM)	32 (≈ 83.3 µM)	8 (≈ 20.8 µM)	8 (≈ 20.8 µM)	8 (≈ 20.8 µM)		
CC(=O)NC[C@H]1CN(c2ccc(N3Cc4ccccc4C3=O)c(F)c2)C(=O)O1	16 (≈ 41.7 µM)	8 (≈ 20.9 µM)	4 (≈ 10.4 µM)	8 (≈ 20.9 µM)	4 (≈ 10.4 µM)		
CC(=O)NC[C@H]1CN(c2ccc(N3Cc4cccnc4C3)c(F)c2)C(=O)O1	1 (≈ 2.7 µM)	0.5 (≈ 1.35 µM)	0.25 (≈ 0.675 µM)	0.5 (≈ 1.35 µM)	0.5 (≈ 1.35 µM)		
CC(=O)NC[C@H]1CN(c2ccc(N3Cc4cncnc4C3)c(F)c2)C(=O)O1	2 (≈ 5.39 µM)	2 (≈ 5.39 µM)	1 (≈ 2.69 µM)	1 (≈ 2.69 µM)	1 (≈ 2.69 µM)		
CC(=O)NC[C@H]1CN(c2ccc(N3CCOCC3)c(F)c2)C(=O)O1 [LINEZOLID]			1 (≈ 2.96 µM)	2 (≈ 5.93 µM)			8
